Reference: ChEMBL document CHEMBL1127669, “Conformationally constrained peptides and semipeptides derived from RGD as potent inhibitors of the platelet fibrinogen receptor and platelet aggregation” (J Med Chem, 1994)

What was measured:
Canis familiaris = species on record: Canis familiaris; experiment: Inhibition of platelet aggregation in canine platelet rich plasma induced by ADP; type: functional, Canis lupus familiaris
How it was run: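 Citrated canine PRP aggregation read optically by light transmittance. Peptide stock was 12 mM in 0.2 M acetic acid. Final 200 µM peptide and 10 µM ADP, pH 7.7, after 5-min preincubation with peptide.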

[1] = target: T1, Integrin alpha-IIb/beta-3 (Homo sapiens, UniProt P05106+P08514); experiment: Inhibition of [3H]-SKF- 107260 binding to purified GPIIb/IIIa from human platelets reconstituted in liposomes
How it was run: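 Competition binding on filter wells precoated with 10 µg/mL polylysine. Reaction started with 0.5 µg lectin-purified receptor, incubated 1 h at room temperature, filtered, washed in ice-cold buffer, scintillation counted. IC50 from nonlinear least-squares fit; Ki by Cheng–Prusoff. Mean of quadruplicates, single experiment.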

[2] = target: T1, Integrin alpha-IIb/beta-3; experiment: Tested for inhibition of fibrinogen binding to purified GPIIb/IIIa isolated from human platelets and reconstituted in liposomes
How it was run: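 Displacement of [¹²⁵I]fibrinogen from purified human platelet GPIIb/IIIa incorporated into phospholipid vesicles. Values without statistical limits come from a single determination.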

T1 sequence (P05106 27-788 limits assumed): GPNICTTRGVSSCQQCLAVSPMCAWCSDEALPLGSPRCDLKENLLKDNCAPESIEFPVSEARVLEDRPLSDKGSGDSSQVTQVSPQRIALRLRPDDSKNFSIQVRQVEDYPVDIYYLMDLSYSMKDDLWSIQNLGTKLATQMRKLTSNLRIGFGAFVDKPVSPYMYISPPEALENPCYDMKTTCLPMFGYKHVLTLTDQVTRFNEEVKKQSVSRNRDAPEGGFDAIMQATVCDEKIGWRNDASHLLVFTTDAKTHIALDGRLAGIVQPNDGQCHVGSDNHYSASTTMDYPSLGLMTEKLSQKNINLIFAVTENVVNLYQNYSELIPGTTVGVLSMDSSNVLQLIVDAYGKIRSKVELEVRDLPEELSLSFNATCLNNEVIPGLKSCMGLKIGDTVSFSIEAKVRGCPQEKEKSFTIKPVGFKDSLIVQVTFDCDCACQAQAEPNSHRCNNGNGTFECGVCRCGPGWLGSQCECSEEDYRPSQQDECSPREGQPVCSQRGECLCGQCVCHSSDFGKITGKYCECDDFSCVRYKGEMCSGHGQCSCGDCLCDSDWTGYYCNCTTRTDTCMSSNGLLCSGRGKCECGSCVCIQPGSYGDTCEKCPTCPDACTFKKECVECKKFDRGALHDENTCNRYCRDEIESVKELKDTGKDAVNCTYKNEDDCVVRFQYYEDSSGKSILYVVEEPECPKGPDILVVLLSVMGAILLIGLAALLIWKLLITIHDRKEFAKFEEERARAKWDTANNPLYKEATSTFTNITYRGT
T1 sequence (P08514 32-887 limits assumed): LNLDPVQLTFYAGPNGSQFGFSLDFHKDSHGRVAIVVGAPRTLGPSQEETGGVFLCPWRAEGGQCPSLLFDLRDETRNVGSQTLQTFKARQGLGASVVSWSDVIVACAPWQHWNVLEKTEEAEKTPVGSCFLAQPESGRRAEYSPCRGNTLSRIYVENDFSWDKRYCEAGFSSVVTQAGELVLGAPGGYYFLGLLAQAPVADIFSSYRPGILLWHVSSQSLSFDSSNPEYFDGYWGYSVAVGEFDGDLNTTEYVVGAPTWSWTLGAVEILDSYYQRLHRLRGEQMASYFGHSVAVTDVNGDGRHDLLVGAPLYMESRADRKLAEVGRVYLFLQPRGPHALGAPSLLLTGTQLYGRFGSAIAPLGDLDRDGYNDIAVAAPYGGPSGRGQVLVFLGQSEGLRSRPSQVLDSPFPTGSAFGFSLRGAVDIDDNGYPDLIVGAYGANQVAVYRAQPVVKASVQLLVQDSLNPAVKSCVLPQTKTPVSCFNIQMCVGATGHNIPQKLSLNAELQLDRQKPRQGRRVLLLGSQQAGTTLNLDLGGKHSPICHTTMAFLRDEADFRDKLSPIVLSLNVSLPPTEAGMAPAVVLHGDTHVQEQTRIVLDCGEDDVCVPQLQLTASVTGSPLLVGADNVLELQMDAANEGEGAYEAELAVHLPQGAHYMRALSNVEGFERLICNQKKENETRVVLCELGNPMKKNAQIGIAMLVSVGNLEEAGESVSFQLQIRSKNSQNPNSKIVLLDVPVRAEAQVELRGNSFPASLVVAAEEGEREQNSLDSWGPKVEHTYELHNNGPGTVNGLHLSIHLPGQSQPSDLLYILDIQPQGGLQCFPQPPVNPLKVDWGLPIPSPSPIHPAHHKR
T1 sequence (P08514 891-1039 limits assumed): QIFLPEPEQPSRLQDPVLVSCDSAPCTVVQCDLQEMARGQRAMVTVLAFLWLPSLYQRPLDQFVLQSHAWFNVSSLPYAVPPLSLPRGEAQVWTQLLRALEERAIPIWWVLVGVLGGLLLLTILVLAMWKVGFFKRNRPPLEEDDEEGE

| Compound | IC50 (Canis familiaris; Canis lupus familiaris, Plasma) | Ki [1] | Ki [2] | IC50 (Canis familiaris) |
| --- | --- | --- | --- | --- |
| CC(=O)N[C@H]1CSSC(C)(C)[C@@H](C(N)=O)NC(=O)[C@H](CC(=O)O)NC(=O)CNC(=O)[C@H](CCCN=C(N)N)N(C)C1=O | 360 nM | 102 nM | – | – |
| CC(=O)N[C@@H]1C(=O)N(C)[C@@H](CCCN=C(N)N)C(=O)NCC(=O)N[C@@H](CC(=O)O)C(=O)N[C@H](C(N)=O)C(C)(C)SSC1(C)C (single isomer, unassigned) | 370 nM | – | 2.5 nM | – |
| CC(=O)N[C@H]1CSSC(C)(C)[C@@H](C(N)=O)NC(=O)[C@H](CC(=O)O)NC(=O)CNC(=O)[C@H](CCCN=C(N)N)N(C)C(=O)CN(Cc2ccccc2)C1=O (single isomer, unassigned) | 290 nM | – | 430 nM | – |
| N=C(N)NCCC[C@@H]1NC(=O)c2ccccc2SSc2ccccc2NC(=O)[C@H](CC(=O)O)NC(=O)CNC1=O (single isomer, unassigned) | 290 nM | – | 27 nM | – |
| CC(=O)N[C@@H]1C(=O)N[C@@H](CCCN=C(N)N)C(=O)NCC(=O)N[C@@H](CC(=O)O)C(=O)N[C@H](C(N)=O)CSSC1(C)C (single isomer, unassigned) | 7970 nM | – | 188 nM | – |
| CC(=O)N[C@H]1CSSC(C)(C)[C@@H](C(N)=O)NC(=O)[C@H](CC(=O)O)NC(=O)CN(C)C(=O)[C@H](CCCN=C(N)N)N(C)C1=O (single isomer, unassigned) | 39500 nM | – | 15100 nM | – |
| CC(=O)N[C@@H]1CSSC(C)(C)[C@H](C(N)=O)NC(=O)C(CC(=O)O)NC(=O)CNC(=O)C(CCCN=C(N)N)NC1=O (single isomer, unassigned; 31) | – | – | 3000 nM | 20300 nM |
